From publication PMC5726935 (Nature chemical biology, 2017) come the findings set out here.

Data set [1] concerns synovial cells isolated from osteoarthritis (OA) patients. Nature of the data set: Cytotoxicity on synovial cells from OA patients. As to conditions: up to 100 μM. Format: cell-based, human.
The test system of data set [2] is TLR1/2/6, TLR3, TLR4, TLR5, TLR7, and TLR9 HEK-Blue. In words: TLR selectivity assay in HEK-Blue TLR-overexpressing cells. Type of data set: cell-based, human. The conditions noted are these: 1 μM compound, TLR-specific agonists.
A further data set concerns the target T1, TLR7 (Homo sapiens, UniProt Q9NYK1).
T1 sequence (Q9NYK1 27-1049): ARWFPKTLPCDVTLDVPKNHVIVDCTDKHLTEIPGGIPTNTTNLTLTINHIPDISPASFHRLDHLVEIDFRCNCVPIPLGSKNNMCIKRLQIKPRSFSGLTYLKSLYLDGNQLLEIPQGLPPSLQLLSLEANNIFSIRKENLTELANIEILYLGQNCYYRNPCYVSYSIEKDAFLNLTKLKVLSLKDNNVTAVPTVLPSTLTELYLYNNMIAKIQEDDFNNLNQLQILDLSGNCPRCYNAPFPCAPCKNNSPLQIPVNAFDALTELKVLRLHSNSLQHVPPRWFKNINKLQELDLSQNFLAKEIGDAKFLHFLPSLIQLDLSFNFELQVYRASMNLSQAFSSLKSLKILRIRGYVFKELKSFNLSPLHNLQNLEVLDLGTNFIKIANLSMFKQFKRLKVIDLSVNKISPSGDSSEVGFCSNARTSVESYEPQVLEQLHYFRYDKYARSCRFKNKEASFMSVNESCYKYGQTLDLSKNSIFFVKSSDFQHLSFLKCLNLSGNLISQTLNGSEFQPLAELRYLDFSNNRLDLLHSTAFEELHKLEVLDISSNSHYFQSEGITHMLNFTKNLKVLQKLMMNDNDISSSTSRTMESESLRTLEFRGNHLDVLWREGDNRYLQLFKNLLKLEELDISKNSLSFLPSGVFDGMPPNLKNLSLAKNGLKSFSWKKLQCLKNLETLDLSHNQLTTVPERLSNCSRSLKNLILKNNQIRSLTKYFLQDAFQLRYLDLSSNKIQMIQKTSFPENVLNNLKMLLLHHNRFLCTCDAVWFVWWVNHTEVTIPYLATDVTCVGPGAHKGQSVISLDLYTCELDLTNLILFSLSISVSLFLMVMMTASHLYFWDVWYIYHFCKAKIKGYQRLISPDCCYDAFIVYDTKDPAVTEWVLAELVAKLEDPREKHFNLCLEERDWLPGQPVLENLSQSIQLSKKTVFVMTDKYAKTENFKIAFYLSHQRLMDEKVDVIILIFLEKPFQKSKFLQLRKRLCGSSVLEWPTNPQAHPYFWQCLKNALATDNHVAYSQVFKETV
In words: SEAP assay in HEK-Blue TLR7 cells activated by R848. Type of data set: cell-based. As to conditions: concentrations up to 75 μM.

Data set [3] concerns synovial cells from OA patients. In words: Spontaneous cytokine release from synovial cells of OA patients. Format: cell-based, human. As to conditions: synovial membrane cultures, 24 h. In short, it runs like this:
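OA synovial cells were isolated from synovial membrane taken at joint replacement and cultured at 1 × 10^6 cells/mL in RPMI 1640. After 24 h, test compound was added at 0, 10, 20, 40 or 80 μM, with chloroquine as positive control. After a further 24 h, TNF-α was measured in cleared supernatant, and IL-1β in cell lysate (EDTA, protease inhibitor) after PBS washes.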

Data set [4] relates to TLR8. Nature of the data set: R848-induced TNF-α production in human PBMC. The conditions noted are these: 1 μg/mL R848, dose-dependent. Format: cell-based.
The test system of data set [5] is TLR8. In words: ELISA of R848-induced TNF-α production in differentiated THP-1 cells. Type of data set: cell-based, human. In short, it runs like this: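 PMA-differentiated THP-1 (100 ng/mL PMA) seeded at 2 × 10^6 cells/well in supplemented RPMI and left 24 h at 37 °C, 5% CO2 to adhere. Medium then switched to unsupplemented RPMI. […] After 24 h, TNF-α in the culture supernatant was quantified by sandwich ELISA kit.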
(In general: ELISA stands for enzyme-linked immunosorbent assay.)

For another data set, the system named is HEK-Blue TLR8 cells. Nature of the data set: WST-1 cell proliferation. The conditions noted are these: HEK-Blue TLR8 cell line. Format: cell-based, human.
In a further data set the test system is PBMC from RA patients. Nature of the data set: TNF-α production in PBMC from RA patients. Type of data set: cell-based, human. In outline:
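PBMC came from four RA patients (2010 ACR criteria) and one AOSD patient, isolated by density-gradient centrifugation. Cells were cultured at 3 × 10^6 cells/mL in RPMI 1640, with test compounds at 0, 10, 40, 80 μM or 0, 2.5, 10, 20, 40 μM. TNF-α was measured in cleared supernatants after 24 h.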

For data set [6], the system named is TLR8. Nature of the data set: RT-PCR of IL-8 and TNF-α mRNA in R848 treated HEK-Blue TLR8 cells. Format: cell-based, human.

`Cc1cccc(-c2ccnc3c(C(N)=O)cnn23)c1` [CU-CPT8m, 7-m-Tolylpyrazolo[1,5-a]pyrimidine-3-carboxamide]: the cytotoxicity entry in data set [1] is recorded as “little cytotoxicity”. The “inhibition of TLRs other than TLR8” value in data set [2] is reported as “did not show significant inhibition of any TLR other than TLR8”. The “TLR7 signaling (TLR7-mediated NF-κB activation)” value at TLR7 is reported as “not affected”. In [3], the “spontaneous release of IL-1β” value is “significant inhibitory effects” and the “spontaneous release of TNF-α” value is recorded as “significant inhibitory effects”. In addition, the “R848-induced TNF-α secretion” value in the data set on TLR8 [4] was “reversed”. Besides, the IC50 (in general, the concentration that inhibits the measured activity by half) in the data set with TLR8 [5] (Homo sapiens, THP-1, 24 h, read-out: IC50, R848-induced TNF-α production) was 90 ± 10 nM. Besides, in the data set with HEK-Blue TLR8 cells, the cytotoxicity result is “negligible cytotoxicity”. Also, the TNF-α level entry in the data set on PBMC from RA patients (PBMCs from RA patients (and one AOSD patient), dose-dependent) is listed as “significantly suppressed”. In the data set with TLR8 [6] (1 μM compound), the “elevation of IL-8 mRNA level induced by R848” value was “completely abolished” and the “elevation of TNF-α mRNA level induced by R848” value was “completely abolished”.
For the compound `O=C(O)c1cnn2c(-c3cccc(C(F)(F)F)c3)ccnc12` [compound 6, 7-(3-(Trifluoromethyl)phenyl)pyrazolo[1,5-a]pyrimidine-3-carboxylic acid], the “R848-induced TNF-α secretion” value with TLR8 [4] is reported as “not by 6”. In addition, in the data set with TLR8 [5] (THP-1, 10 μM compound), the “inhibition of R848-induced TNF-α production” value is on record as “failed to show significant inhibition”. Moreover, the “inhibition of TNF-α level” value with PBMC from RA patients (PBMCs from RA patients, up to 80 μM) was “did not show significant inhibition”. Further, in the data set on TLR8 [6] (10 μM compound), the “inhibition of R848-induced IL-8 mRNA level” value is listed as “negligible inhibition” and the “inhibition of R848-induced TNF-α mRNA level” value is reported as “negligible inhibition”.
